Reference: article PMC8925131 (Experimental cell research, 2021)

Experiments:
[1] = test system: mutant BRaf CRC cells; experiment: Growth of mutant BRaf CRC cells; format: cell-based; details: mutant BRaf CRC cells (Figure S12C)
[2] = test system: mutant KRas CRC cells; experiment: Growth of mutant KRas CRC cells; format: cell-based; details: mutant KRas CRC cells (Figure S12C)
[3] = test system: wild type KRas CRC cells; experiment: Growth of wild type KRas CRC cells; format: cell-based; details: wild type KRas CRC cells (Figure S12C)
[4] = biological target: T1, Plekha7 (D175K) PH domain (Homo sapiens, UniProt Q6IQ23, D175K); experiment: Isothermal titration calorimetry; format: binding; details: ITC, diC8-PI, D175K mutant versus wild-type PH domain
T1 sequence (Q6IQ23 164-298 D175K): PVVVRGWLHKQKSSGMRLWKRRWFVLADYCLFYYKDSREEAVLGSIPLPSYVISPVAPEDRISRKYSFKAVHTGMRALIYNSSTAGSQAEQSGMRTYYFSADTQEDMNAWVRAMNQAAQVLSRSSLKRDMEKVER
Procedure, shortened: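 Human Plekha7 PH domain (residues 164–298, D175K mutant alongside wild type) was GST-vector expressed in E. coli BL21. ITC was run at 23 °C: 50 µM PH domain titrated with 0.5–1.0 mM diC8-phosphoinositides (PI(3,4)P2, PI(3,5)P2, PI(4,5)P2, PI(3,4,5)P3) in 30 mM NaCl, 15 mM Tris pH 7.6, 0.2 mM TCEP. Integrated heats were fit to a single-site model for Kd, reported as mean with SD.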

[5] = biological target: Plekha7-GFP (Pleckstrin homology domain containing, family A member 7, GFP fusion) (human) (UniProt Q6IQ23); experiment: FRET or BRET
Chain of Plekha7-GFP (Pleckstrin homology domain containing, family A member 7, GFP fusion) (human) (Q6IQ23 whole entry, the tested form may be a part): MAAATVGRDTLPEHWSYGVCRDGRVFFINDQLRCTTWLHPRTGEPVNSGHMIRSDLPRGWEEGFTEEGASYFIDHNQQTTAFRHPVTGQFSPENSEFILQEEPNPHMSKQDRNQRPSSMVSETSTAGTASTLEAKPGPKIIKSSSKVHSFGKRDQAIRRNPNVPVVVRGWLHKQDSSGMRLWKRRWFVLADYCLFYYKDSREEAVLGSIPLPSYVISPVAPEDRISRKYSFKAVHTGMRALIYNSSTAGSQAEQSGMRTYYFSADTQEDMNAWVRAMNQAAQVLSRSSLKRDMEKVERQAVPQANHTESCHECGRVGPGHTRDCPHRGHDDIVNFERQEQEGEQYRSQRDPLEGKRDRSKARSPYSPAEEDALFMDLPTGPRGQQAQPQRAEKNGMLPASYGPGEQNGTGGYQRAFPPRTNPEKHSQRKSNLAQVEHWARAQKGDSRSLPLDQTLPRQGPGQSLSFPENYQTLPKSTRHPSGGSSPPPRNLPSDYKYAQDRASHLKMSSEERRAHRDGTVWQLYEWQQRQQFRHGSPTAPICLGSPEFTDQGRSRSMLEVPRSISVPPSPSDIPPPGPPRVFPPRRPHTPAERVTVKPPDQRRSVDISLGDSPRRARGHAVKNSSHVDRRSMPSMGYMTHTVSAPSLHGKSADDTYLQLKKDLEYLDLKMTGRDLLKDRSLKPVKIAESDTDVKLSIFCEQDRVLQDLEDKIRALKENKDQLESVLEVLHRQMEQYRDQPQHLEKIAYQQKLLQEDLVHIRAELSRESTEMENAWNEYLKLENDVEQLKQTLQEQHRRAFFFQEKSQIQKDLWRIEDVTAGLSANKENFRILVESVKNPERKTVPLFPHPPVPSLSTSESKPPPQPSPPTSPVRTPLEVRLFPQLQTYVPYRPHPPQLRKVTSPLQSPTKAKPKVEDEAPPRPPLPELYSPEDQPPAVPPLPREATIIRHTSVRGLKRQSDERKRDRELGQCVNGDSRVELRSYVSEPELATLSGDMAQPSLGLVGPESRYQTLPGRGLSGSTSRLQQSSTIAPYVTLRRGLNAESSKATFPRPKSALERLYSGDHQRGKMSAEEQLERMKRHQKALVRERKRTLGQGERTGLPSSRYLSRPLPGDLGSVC

increase in affinity for Plekha7 (D175K) compared with the wild-type protein [4] | Compound | inhibition of mutant KRas CRC cell growth [2] | effect on growth of wild type KRas CRC cells [3] | other results
 | CC1(C)Oc2ccc(-c3csc(Cn4nc(CCO)c5ccccc5c4=O)n3)cc2O1 [PHT-7704, 2-((4-(2,2-dimethylbenzo[d][1,3]dioxol-5-yl)thiazol-2-yl)methyl)-4-(2-hydroxyethyl)phthalazin-1(2H)-one] | selective inhibition | without affecting the growth | inhibition of growth of mutant BRaf CRC cells [1]: inhibited the growth
 | CCCCCCCC(=O)OC[C@H](COP(=O)(O)O[C@@H]1[C@H](O)[C@H](O)[C@@H](OP(=O)(O)O)[C@H](OP(=O)(O)O)[C@H]1O)OC(=O)CCCCCCC [PI(4,5)P2] |  |  | change of affinity for Plekha7 (D175K) compared with wild-type [4]: did not change
10 fold | CCCCCCCC(=O)OC[C@H](COP(=O)(O)O[C@H]1[C@H](O)[C@@H](OP(=O)(O)O)[C@H](OP(=O)(O)O)[C@@H](OP(=O)(O)O)[C@H]1O)OC(=O)CCCCCCC [PI(3,4,5)P3] |  |  | 
 | wild-type KRas-RFP (from UniProt P01116 1-189) (natural protein) |  |  | average fluorescence lifetime of Plekha7-GFP [5]: 1.9 ns
 | CCCCCCCCCCCCCCCCCCOC[C@H](COP(=O)(O)OC1C(O)[C@@H](O)C(O)C[C@H]1O)OC (stereo partly drawn) [DPIEL] | selective inhibition | without affecting the growth | 
10 fold | CCCCCCCC(=O)OC[C@H](COP(=O)(O)O[C@H]1[C@H](O)[C@@H](O)[C@H](OP(=O)(O)O)[C@@H](OP(=O)(O)O)[C@H]1O)OC(=O)CCCCCCC [PI(3,4)P2] |  |  | 
